Data on eight molecules can be found in ChEMBL document CHEMBL4477187, “Macrolides from a Marine-Derived Fungus, Penicillium meleagrinum var. viridiflavum, Showing Synergistic Effects with Fluconazole against Azole-Resistant Candida albicans” (2016).

Format in all cases: functional
The subject of experiment [1] is Candida albicans. The experiment in a line: Antifungal activity against fluconazole/itraconazole/voriconazole-resistant Candida albicans clinical isolate J2-36 incubated for 48 hrs by microdilution assay. The note with it: isolate J2-36, 48 h. In short, it runs like this:
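Clinical isolate grown 48 h at 37 °C with test compound alone, tested up to […] μg/mL. MIC read as lowest concentration giving ≥90% growth reduction versus drug-free control.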

Experiment [2] relates to Candida albicans. The experiment in a line: Antifungal activity against fluconazole/itraconazole/voriconazole-resistant Candida albicans clinical isolate J2-36 incubated for 48 hrs in presence of fluconazole by checkerboard microdilution assay. The following applies: isolate J2-36, 48 h. In short, it runs like this: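 Test compound combined with fluconazole against the clinical isolate, 48 h at 37 °C. Combination MIC taken as lowest concentration giving ≥90% growth reduction versus drug-free control.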

Experiment [3] deals with Candida albicans. The experiment in a line: Antifungal activity against fluconazole/itraconazole/voriconazole-resistant Candida albicans clinical isolate J2-36 assessed as fractional inhibitory concentration in presence of fluconazole incubated for 48 hrs by checkerboard microdilution assay. An outline of the steps: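 FICA per test compound = MIC in combination with fluconazole / MIC alone. Clinical isolate incubated 48 h at 37 °C. Each MIC = lowest concentration giving ≥90% growth reduction versus drug-free control.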

≈ marks a conversion by molar mass, not a printed value.

Usually MIC stands for the least concentration at which growth counts as inhibited. Regarding `CCCCC[C@@H]1CC[C@H](C)CCCCC(=O)N(C)[C@@H](Cc2ccc(OCCO)cc2)C(=O)O1`, the MIC in experiment [1] was 2 µg/mL (≈ 4.33 µM); in experiment [2], 0.0016 µg/mL. Moreover, the Ratio in experiment [3] is recorded as 0.00078.
The like results for `CCC[C@H](O)C[C@@H]1CC[C@H](C)CCCCC(=O)N(C)[C@@H](Cc2ccc(OCC(O)C(C)(C)O)cc2)C(=O)O1` (some centres not stated) were, in that order, above 32 µg/mL, 0.5 µg/mL and below 0.016.
On the same counts, the results for `CCCCCCC[C@@H]1CC[C@H](C)CCCCC(=O)N(C)[C@@H](Cc2ccc(OCCO)cc2)C(=O)O1` are above 32 µg/mL, 0.5 µg/mL and below 0.016.
The like results for `CCC[C@@H]1CC[C@H](C)CCCCC(=O)N(C)[C@@H](Cc2ccc(OCCO)cc2)C(=O)O1` were, in that order, 16 µg/mL (≈ 36.9 µM), 0.125 µg/mL and 0.0078.
Turning to `C[C@@H]1CCCCC(=O)N(C)[C@@H](Cc2ccc(OCCO)cc2)C(=O)O[C@H](C[C@H](C)O)CC1`, the figures for the minimal inhibitory concentration (MIC) in experiment [1] and in experiment [2] were 8 µg/mL (≈ 17.8 µM) and 0.031 µg/mL, respectively. Also, the Ratio in experiment [3] is 0.0039.
On the same counts, the results for `CCC[C@H](O)C[C@@H]1CC[C@H](C)CCCCC(=O)N(C)[C@@H](Cc2ccc(OCCO)cc2)C(=O)O1` are 1 µg/mL (≈ 2.09 µM), 0.0078 µg/mL and 0.0078.
With `CCCCC[C@@H]1CC[C@H](C)CCCCC(=O)N(C)[C@@H](Cc2ccc(OCC=C(C)C)cc2)C(=O)O1`, the MIC in experiment [1] is above 32 µg/mL; in experiment [2] it was 1 µg/mL. Moreover, the Ratio in experiment [3] is reported as below 0.031.
Consider `OC(Cn1cncn1)(Cn1cncn1)c1ccc(F)cc1F` [FLUCONAZOLE], for which the minimum inhibitory concentration (MIC) in experiment [1] is above 64 µg/mL.
